Laboratory results as given in ChEMBL document CHEMBL4028903 (J Med Chem, 2017).
Activity calls are given as the source filed them. The calls are words filed in the database; no cut-off is given here.

Tests used:
[1] = AUC in mouse at 10 mg/kg, po administered via gavage by LC-MS/MS analysis; assay type: ADME, organism-based; conditions: in vivo
How it was run: (§1)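 Single oral dose given as a suspension in 0.5% methylcellulose, 0.5% Tween80 and 99% water. Doses were 10 mg/kg in mouse, 1 mg/kg in rat and 2 mg/kg in dog.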

[2] = AUC in rat at 10 mg/kg, po administered via gavage by LC-MS/MS analysis; assay type: ADME, organism-based; conditions: in vivo
How it was run: (§2)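 Rats were dosed IV as a solution in 75% PEG300:25% D5W, or orally as a suspension in 0.5% methylcellulose, 0.5% Tween80 and 99% water.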

[3] = Cmax in rat at 10 mg/kg, po administered via gavage by LC-MS/MS analysis; assay type: ADME, organism-based; parameters: dose 10 mg/kg, route oral; conditions: in vivo; how it was run: as §2
Rattus norvegicus [4] = experiment: In vivo agonist activity at FXR in Sprague-Dawley rat assessed as induction of SHP mRNA level in liver at 0.01 mg/kg, po qd for 14 days measured 7 hrs post last dose on day 14 by qPCR analysis; assay type: functional, organism-based
Rattus norvegicus [5] = experiment: In vivo agonist activity at FXR in Sprague-Dawley rat assessed as induction of SHP mRNA level in liver at 0.3 mg/kg, po qd for 14 days measured 7 hrs post last dose on day 14 by qPCR analysis; assay type: functional, organism-based
Rattus norvegicus [6] = experiment: In vivo agonist activity at FXR in Sprague-Dawley rat assessed as downregulation of CYP8B1 mRNA level in liver at 0.003 mg/kg, po qd for 14 days measured 7 hrs post last dose on day 14 by qPCR analysis; assay type: functional, organism-based
Rattus norvegicus [7] = experiment: In vivo agonist activity at FXR in Sprague-Dawley rat assessed as induction of FGF15 mRNA level in ileum at 0.01 mg/kg, po qd for 14 days measured 7 hrs post last dose on day 14 by qPCR analysis; assay type: functional, organism-based
Rattus norvegicus [8] = experiment: In vivo agonist activity at FXR in po dosed Sprague-Dawley rat assessed as induction of BSEP mRNA level in liver administered once daily for 14 days measured 7 hrs post last dose on day 14 by qPCR analysis; assay type: functional
[9] = Drug uptake in Sprague-Dawley rat plasma at 0.3 mg/kg, po qd administered via gavage measured 7 hrs post last dose on day 14 by LC-MS/MS analysis; assay type: ADME, organism-based
[10] = Drug uptake in Sprague-Dawley rat liver at 0.1 mg/kg, po qd administered via gavage measured 1 hr post last dose on day 14 by LC-MS/MS analysis; assay type: ADME, organism-based; conditions: read-out: Drug uptake
How it was run: (§3)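 Drug concentration in liver was quantified from tissue homogenates, so these are total levels. Unbound liver concentration was not determined.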

[11] = Drug uptake in Sprague-Dawley rat liver at 0.03 mg/kg, po qd administered via gavage measured 7 hrs post last dose on day 14 by LC-MS/MS analysis; assay type: ADME, organism-based; conditions: read-out: Drug uptake; how it was run: as §3
[12] = Drug uptake in Sprague-Dawley rat plasma at 0.03 mg/kg, po qd administered via gavage measured 1 hr post last dose on day 14 by LC-MS/MS analysis; assay type: ADME, organism-based
[13] = Drug uptake in Sprague-Dawley rat plasma at 0.01 mg/kg, po qd administered via gavage measured 1 hr post last dose on day 14 by LC-MS/MS analysis; assay type: ADME, organism-based
[14] = Drug uptake in Sprague-Dawley rat plasma at 0.003 mg/kg, po qd administered via gavage measured 1 hr post last dose on day 14 by LC-MS/MS analysis; assay type: ADME, organism-based
Rattus norvegicus [15] = experiment: Dose normalized AUC (0 to 24 hrs) in Sprague-Dawley rat at 1 mg/kg, po qd administered via gavage measured on day 1 by LC-MS/MS analysis; assay type: ADME, organism-based; conditions: in vivo
Rattus norvegicus [16] = experiment: Dose normalized AUC (0 to 24 hrs) in Sprague-Dawley rat at 0.01 mg/kg, po qd administered via gavage measured on day 11 by LC-MS/MS analysis; assay type: ADME, organism-based; conditions: in vivo
Rattus norvegicus [17] = experiment: Dose normalized AUC (0 to 24 hrs) in Sprague-Dawley rat at 0.003 mg/kg, po qd administered via gavage measured on day 1 by LC-MS/MS analysis; assay type: ADME, organism-based; conditions: in vivo
[18] = AUC (0 to 24 hrs) in Sprague-Dawley rat at 1 mg/kg, po qd administered via gavage measured on day 11 by LC-MS/MS analysis; assay type: ADME, organism-based; parameters: time < 24 hr, dose 1 mg/kg, route oral; conditions: in vivo
[19] = AUC (0 to 24 hrs) in Sprague-Dawley rat at 0.03 mg/kg, po qd administered via gavage measured on day 11 by LC-MS/MS analysis; assay type: ADME, organism-based; parameters: time < 24 hr, dose 0.03 mg/kg, route oral; conditions: in vivo
[20] = AUC (0 to 24 hrs) in Sprague-Dawley rat at 0.01 mg/kg, po qd administered via gavage measured on day 11 by LC-MS/MS analysis; assay type: ADME, organism-based; parameters: dose 0.01 mg/kg, time < 24 hr, route oral; conditions: in vivo
[21] = AUC (0 to 24 hrs) in Sprague-Dawley rat at 0.003 mg/kg, po qd administered via gavage measured on day 1 by LC-MS/MS analysis; assay type: ADME, organism-based; parameters: time < 24 hr, dose 0.003 mg/kg, route oral; conditions: in vivo
[22] = Volume of distribution at steady state in dog at 0.5 mg/kg, iv or 2 mg/kg, po administered via gavage by LC-MS/MS analysis; assay type: ADME, organism-based, Canis lupus familiaris; conditions: in vivo, read-out: Vdss
How it was run: (§4)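 IV dosing used a solution in 75% PEG300:25% D5W for mouse and rat, and a solution in 20% PEG300, 5% solutol, 75% carbonate buffer pH 8 for dog. PO dosing used a suspension in 0.5% methylcellulose, 0.5% Tween80, 99% water for all three species.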

[23] = Half life in mouse at 5 mg/kg, iv by LC-MS/MS analysis; assay type: ADME, organism-based; conditions: in vivo
How it was run: (§5)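 Single IV dose given as a solution. Mouse and rat received it in 75% PEG300:25% D5W. Dog received it in 20% PEG300, 5% solutol and 75% carbonate buffer pH = 8. Plasma was sampled for PK parameters.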

[24] = Half life in dog at 0.5 mg/kg, iv by LC-MS/MS analysis; assay type: ADME, organism-based, Canis lupus familiaris; conditions: in vivo; how it was run: as §5
[25] = AUC in dog at 2 mg/kg, po administered via gavage by LC-MS/MS analysis; assay type: ADME, organism-based, Canis lupus familiaris; conditions: in vivo; how it was run: as §1
[26] = Cmax in dog at 2 mg/kg, po administered via gavage by LC-MS/MS analysis; assay type: ADME, organism-based, Canis lupus familiaris; parameters: dose 2 mg/kg, route oral; conditions: in vivo; how it was run: as §1
[27] = Oral bioavailability in dog at 2 mg/kg administered via gavage by LC-MS/MS analysis; assay type: ADME, organism-based, Canis lupus familiaris; conditions: in vivo; how it was run: as §4
[28] = Drug uptake in Sprague-Dawley rat plasma at 1 mg/kg, po qd administered via gavage measured 7 hrs post last dose on day 14 by LC-MS/MS analysis; assay type: ADME, organism-based
[29] = Drug uptake in Sprague-Dawley rat liver at 3 mg/kg, po qd administered via gavage measured 1 hr post last dose on day 14 by LC-MS/MS analysis; assay type: ADME, organism-based; conditions: read-out: Drug uptake; how it was run: as §3
Mus musculus = experiment: Drug metabolism in mouse assessed as glycine conjugated metabolite formation at 5 mg/kg, iv or 10 mg/kg, po administered via gavage by LC-MS/MS analysis; assay type: ADME, organism-based; conditions: in vivo
Rattus norvegicus [30] = experiment: Drug metabolism in rat assessed as glycine conjugated metabolite formation at 3 mg/kg, iv or 1 mg/kg, po administered via gavage by LC-MS/MS analysis; assay type: ADME, organism-based; conditions: in vivo
Rattus norvegicus [31] = experiment: In vivo agonist activity at FXR in po dosed Sprague-Dawley rat assessed as induction of BSEP mRNA level in liver administered as single dose measured 7 hrs post dose by qPCR analysis

SMILES: O=C(O)c1cc(F)c2nc(N3C4CCC3CC(OCc3c(-c5ccccc5OC(F)(F)F)noc3C3CC3)C4)sc2c1 (configuration not stated)
- AUC [1]: 4.79 µM·h
- AUC [2]: 6.04 µM·h
- Cmax [3]: 2280 nM
- Activity (Rattus norvegicus [4]): Active
- Activity (Rattus norvegicus [5]): Active
- Activity (Rattus norvegicus [6]): Active
- Activity (Rattus norvegicus [7]): Active
- ED50 (Rattus norvegicus [8]): 0.02 mg/kg
- concentration at 7 h [9]: 13.8 nM
- concentration at 1 h [10]: 27.4 nM
- concentration at 7 h [11]: 9.74 nM
- concentration at 1 h [12]: 1.29 nM
- concentration at 1 h [13]: 0.37 nM
- concentration at 1 h [14]: 0.2 nM
- AUC/dose (Rattus norvegicus [15]): 461 nM·h
- AUC/dose (Rattus norvegicus [16]): 496 nM·h
- AUC/dose (Rattus norvegicus [17]): 668 nM·h
- AUC at 24 h [18]: 0.562 µM·h
- AUC at 24 h [19]: 0.02 µM·h
- AUC at 24 h [20]: 0.005 µM·h
- AUC(0-t) at 24 h [21]: 0.002 µM·h
- Vd [22]: 0.46 L/kg
- half-life [23]: 2.6 h
- half-life [24]: 7.4 h
- AUC [25]: 3.66 µM·h
- Cmax [26]: 332 nM
- bioavailability [27]: 10%
- concentration at 7 h [28]: 40.5 nM
- concentration at 1 h [29]: 872 nM
- Drug metabolism (Mus musculus): Metabolite_Notdetected
- Drug metabolism (Rattus norvegicus [30]): Metabolite_Notdetected
- Activity (Rattus norvegicus [31]): Dose-dependent effect
